Assay outcomes (PubChem)
SIAE inh – blocks human sialic acid acetylesterase. 370,000 tested, 0.69% active. inhibition, % at 9.66 µM. Q9HAT2. AID 1053197. SIAE FP-Rh probe binding, fluorescence polarization;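 active = inhibition above a cutoff: mean of compounds within the control limits plus 3 SD of those, cut at about 17% in these data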;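 note: 0% = plate median of compound wells and 100% = probe without SIAE protein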
HTRA1 inh – HTRA1 (human) protease inhibition | recombinant HTRA1, FP-rhodamine activity-based probe, fluorescence polarization | inhibition, % at 5.96 µM | 340,000 tested, 0.5% active | AID 504803; in the data active = inhibition above about 36%;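 note: 0% = enzyme with DMSO and 100% = wells lacking enzyme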
Target sequence (Q92743 whole entry, looked up): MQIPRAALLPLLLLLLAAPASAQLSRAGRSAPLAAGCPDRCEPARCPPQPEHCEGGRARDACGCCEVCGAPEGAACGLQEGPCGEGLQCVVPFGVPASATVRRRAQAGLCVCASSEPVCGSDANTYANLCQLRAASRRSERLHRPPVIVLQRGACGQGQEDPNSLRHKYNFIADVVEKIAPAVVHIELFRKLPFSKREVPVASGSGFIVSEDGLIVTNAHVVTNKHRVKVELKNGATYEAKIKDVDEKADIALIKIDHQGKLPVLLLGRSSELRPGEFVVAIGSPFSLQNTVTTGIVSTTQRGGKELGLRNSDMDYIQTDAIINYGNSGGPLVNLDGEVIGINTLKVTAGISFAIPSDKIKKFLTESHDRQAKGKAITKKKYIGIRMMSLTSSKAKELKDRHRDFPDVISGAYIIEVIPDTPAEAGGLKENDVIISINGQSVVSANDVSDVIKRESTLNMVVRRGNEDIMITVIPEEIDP
PRMT1 FP inh – blocks human protein arginine methyltransferase 1. Q99873. recombinant PRMT1, activity-based probe fluorescence polarization. inhibition, % at 2.79 µM. 370,000 tested, 1.3% active. AID 652257;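 active = inhibition above about 21% made by adding two undisclosed values, limit read from the data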
ABHD4 inh – inhibits mouse alpha/beta hydrolase domain 4 | purified mABHD4, FP-Rh probe fluorescence polarization | Q8VD66 | 370,000 tested, 0.54% active | inhibition, % at 8.92 µM;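 active = inhibition exceeding the mean over every tested compound plus 3 SD, cut at about 30% in these data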;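 note: 0% = plate median of compound wells and 100% = S159A mutant with DMSO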
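System: mouse ABHD4 enzyme, wild type / Medium: HEPES pH 7.0, NaCl, Pluronic buffer / Reagent: FP-Rh activity-based fluorescent probe / Control set: S159A mutant high control, sample median low control / Detection: fluorescence polarization with parallel and perpendicular emission, 525/598 nm / Schedule: 45 min + 60 min at 25 °C / Compound dosing: 8.92 µM, single dose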
TCR-CD3 inh – inhibitors of human TCR-CD3 interaction. TAMRA-labeled TCR probe fluorescence, biochemical. inhibition, % at 9.4 µM. 360,000 tested, 0.37% active. AID 651800; in the data active = inhibition above about 19%;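 note: recombinant mutant TCR 2C K166C tagged with TAMRA read by polarization; 0% = receptor in buffer alone and 100% = receptor with positive control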
HTRA1 conf – confirmation of human HTRA1 inhibitors; inhibition, % at 5.96 µM; 1,600 tested, 66% active; recombinant HTRA1, FP-rhodamine activity-based probe, fluorescence polarization; shares compounds with HTRA1 inh; AID 540248;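 active = mean inhibition over three repeats above a set limit taken from the earlier primary screen, cut at about 37% in these data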;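 note: 0% = HTRA1 with DMSO and 100% = wells lacking HTRA1; inhibitors block probe binding so polarization drops and inhibition rises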
* = called active by the depositor; / = not tested or not shown; + = active, no number. This is a sample that favours compounds with a hit; in the whole collection about 2.6% have one here.

SMILES	SIAE inh	HTRA1 inh	PRMT1 FP inh	ABHD4 inh	TCR-CD3 inh	HTRA1 conf
Cc1cc(C)cc(NC(=O)NC2CCN(S(=O)(=O)c3ccc(F)cc3)CC2)c1	4	/	2	1	/	/
COc1ccc(Sc2nc(-c3ccccn3)ncc2OC)cc1	-9	62*	0	0	-7	54*
Cn1cccc1C(=O)N1CCN(S(=O)(=O)c2cccs2)CC1	-1	/	5	3	/	/
COc1ccc(C(=O)O[C@@H]2CCC[C@@]3(C(=O)N(Cc4ccccc4)c4ccccc43)[C@H]2NC(=O)CCc2ccccc2)cc1OC	-11	/	-4	-13	/	/
CC(C)(C)OC(=O)NCCc1ccccc1/C=C/S(=O)(=O)NC1CCCC1	0	/	5	5	/	/
CCNC(=O)c1sc(=S)n(CC)c1N	3	-4	8	2	0	/
CCC(=O)NC(c1ccco1)c1cc(Cl)c2cccnc2c1O (stereo not given)	10	56*	3	18	-1	64*
COC(=O)CCC(=O)OC1(C)C(=O)C2=CN(CCCOC(C)C)C(c3ccc(OC)cc3)=CC2=C(Br)C1=O (stereo not given)	/	39*	/	/	/	50*
Cn1c(=O)c2c(-c3ccc(C(C)(C)C)cc3)n(CC3CCCO3)cc2n(C)c1=O (stereo not given)	3	3	0	-5	3	/
O=C1c2ccccc2-c2onc3ccc(Oc4ccccc4)c1c23	-6	39*	11	-31	-34	22
Cc1cc(C)nc(/N=c2/ssnc2Cl)c1	-1	9	7	3	4	/
N=C(N)c1ccc(N=Nc2c(O)ccc3c2[nH]c2ccccc23)cc1	9	85*	4	47*	-2	61*
Cc1cccc(NC(=O)N2CCC(N(C)CCC(C)C)CC2)c1	-3	/	2	-2	/	/
CCN1CCc2c(sc(NC(=O)c3ccc(S(=O)(=O)N4CCOCC4)cc3)c2C(=O)OC)C1	3	38*	-1	-4	-7	28
CCCCOCCCNC(=O)C[C@H]1C[C@@]2(C(=O)OC)C(=C[C@H](C3CCCC3)O[C@@H]2C)N(CCc2ccc(OC)c(OC)c2)C1=O	-2	/	1	1	/	/
CN1/C(=C/C=C/c2n(C)c3cc([N+](=O)[O-])c([N+](=O)[O-])cc3[n+]2C)C(C)(C)c2ccccc21	6	42*	7	-1	-8	41*
CC(C)c1ccc2c(c1)C1(NN=C(c3ccccc3)S1)C(=O)N2 (stereo not given)	4	46*	5	5	-1	66*
CCc1ccc2c(c1)C1(NN=C(c3ccc(C)cc3)S1)C(=O)N2 (stereo not given)	3	37*	13	-1	3	53*
CC(=NNc1nc2ccccc2o1)c1cc2ccccc2cn1	5	56*	-6	16	-1	70*
CCCCC1=CC2=CC(=O)C(C)(OC(=O)C3CCCC3)C(=O)C2=CO1 (stereo not given)	5	39*	12	24	2	44*
CC[C@H](C)/C=C/C1=CC2=C(Cl)C(=O)[C@@]3(C)OC(=O)C(C(=O)[C@H](C)[C@@H](C)O)=C3C2=CO1	/	54*	/	/	/	68*
COc1ccc(Cc2c(O)nc(SCC(C)C)[nH]c2=O)cc1	-9	-3	4	0	-2	/
Oc1c(Cl)cc(Oc2cc(Cl)c(O)c(CN3CCOCC3)c2)cc1CN1CCOCC1	1	-2	-2	-2	-3	/
O=C(c1cc(Br)cc(Br)c1)N1CCC(Oc2cccnc2)CC1	-2	/	4	0	/	/
CCNc1nc2c(c(=O)[nH]c(=O)n2C)n1CCCc1ccccc1	0	4	2	-11	2	/
SMILES	SIAE inh	HTRA1 inh	PRMT1 FP inh	ABHD4 inh	TCR-CD3 inh	HTRA1 conf
O=C(CN1CCN(c2nc(-c3ccccc3)cs2)CC1)Nc1ccc(F)cc1F	2	/	-3	3	/	/
CCNc1ccc(Br)cc(C(=O)/C=C/c2ccc(Cl)cc2)c1=O	/	63*	/	/	/	36
N/C(Cc1ccc(Cl)c(Cl)c1)=N\OC(=O)c1ccc(Br)o1	-5	+	2	-3	-4	-5
COC(=O)[C@@]1(C)[C@H]2C(=O)N(Cc3ccccc3)C(=O)[C@H]2[C@H]2CN=C(SCc3ccccc3)N21	7	3	0	4	-5	/
O=C(NN=C1CCN(Cc2ccccc2)CC1)c1cc(Br)ccc1O	11	40*	0	9	13	13
CCOc1ccc2c(c1)-c1c(ssc1=S)C(C)(C)N2	/	46*	/	/	/	61*
CCc1ccc(CNc2ccc(N3CCN(C(C)=O)CC3)cc2)cc1	8	42*	6	27	-2	4
Cc1cc(C)c(S(=O)(=O)/N=C2/C=C(SCC(=O)O)C(=O)c3ccccc32)cc1C	/	54*	/	/	/	36
O=C1Nc2ccc(Br)cc2C12NNc1ccccc1O2 (stereo not given)	16	49*	7	28	9	62*
O=C1CSC(=S)N1N=Cc1c[nH]c2ccc(Br)cc12	-14	56*	3	25	-10	60*
Nc1sc2c(c1C(=O)NC1CC1)CCCC2	8	47*	16	13	8	8
Oc1ccccc1/C=N/NC(=S)NC1CC2CC1C1C=CCC21 (stereo not given)	12	37*	0	7	4	14
O=C(Oc1c(CN2CCOCC2)cc(Cl)c2cccnc12)c1ccccc1	3	37*	-1	7	0	7
Cc1ccccc1C1C(C#N)=C(N)N(N(C)C)C2=C1C(=O)CC(C)(C)C2 (stereo not given)	4	3	-1	-13	0	/
CS(=O)(=O)N[C@@H]1C[C@@H]2O[C@H](CO)CC[C@@H]2O[C@@H]1CCc1ccc(-c2ccccc2F)cc1	1	/	-3	-1	/	/
O=C(NNc1ccc(C(F)(F)F)cc1[N+](=O)[O-])c1ccc(NS(=O)(=O)c2ccc(F)cc2)cc1	13	38*	12	12	5	36
COc1ccccc1CN[C@@H]1CC[C@@]23CCCN2C(=O)CCC[C@H]3C1	-7	/	-1	-1	/	/
Cc1ccc2c(c1)c(C)cc[n+]2Cc1ccccc1	5	42*	-1	0	4	6
CC1(C)CC2(CC(c3ccccc3F)c3ccc(O)c(O)c3O2)NC(=S)N1 (stereo not given)	4	61*	18	21	6	58*
COc1cc2c(c(OC)c1)[C@H](/C=C/c1ccccc1)[C@@H]([C@H](O)CO)OC2	0	/	4	-3	/	/
O=C1CC(NNc2ccccc2)C(=O)N1c1ccccc1 (stereo not given)	-6	-3	1	9	1	/
COC(=O)c1ccccc1NC(=S)NC(=O)COc1ccccc1	-1	-17	1	3	1	/
N#Cc1c(NC(=S)NC(=O)c2ccccc2)sc2c1CCC2	9	-4	11	-3	3	/
CN=c1scc(-c2ccccc2F)n1/N=C/c1ccc[nH]1	-3	27	7	-1	-10	/
CC(C)C(=O)OCC(=O)Nc1ccc(N=Nc2ccccc2)cc1	2	39*	1	1	-1	49*
